Published values of several laboratories.
Compare with care: the assays were run in different laboratories.
Target: Leukocyte tyrosine kinase receptor (LTK, Homo sapiens, UniProt P29376)

SMILES	effect on	technique	concentration	remaining binding [%]
O=C(c1ccc(Nc2nccc(-c3cc4ccccc4s3)n2)cc1)N1CCC(N2CCCC2)CC1	binding	competition with immobilised ligand	1 µM	100
COc1ccc2c(c1)O[C@H](c1ccc(OC)c(OC)c1)C[C@@H]2NC(=O)C1(c2ccc3c(c2)OC(F)(F)O3)CC1	cell-free assay	competition with immobilised ligand	1 µM	100
C[C@@H](c1ccc(-n2cnc3c(N)ncnc32)cc1)N1CCc2nn(C)c(Cc3ccccc3)c2C1=O	binding	competition with immobilised ligand	0.1 µM	87
c1cnn2ncc(-c3ccnc(N4CCC45COC5)n3)c2c1	binding	–	1 µM	98
c1cncc(-c2cccc(Nc3nccc(NC4CCCCC4)n3)c2)c1	binding	competition with immobilised ligand	10 µM	68
Cc1cnc(Nc2ccc(C(=O)N3CCC(N4CCCC4)CC3)cc2)nc1-c1cc2ccccc2s1	binding	competition with immobilised ligand	1 µM	85
F[C@@H]1CCN(c2nccc(-c3cnn4ncccc34)n2)C1	binding	–	1 µM	92
Cc1cc(-c2cc(C(F)(F)F)ccc2O[C@H]2C[C@@]2(CNS(=O)(=O)c2ccc([N+](=O)[O-])cc2)c2ccc(F)cc2F)[nH]n1	cell-free assay	competition with immobilised ligand	0.3 µM	6.9
N[C@H]1CCN(c2nccc(-c3cnn4ncccc34)n2)C1	binding	–	1 µM	100
C[C@@H]1CN(c2cc(-c3n[nH]c4ccc(OC5(C)CC5)cc34)ncn2)C[C@H](C)O1	cell-free assay	competition with immobilised ligand	0.1 µM	84
CN(C)c1nccc(-c2cnn3ncccc23)n1	binding	–	1 µM	92
Cc1nc(Cc2cccc(C(F)(F)F)c2)sc1-c1ccc(C(N)=O)nc1	cell-free assay	competition with immobilised ligand	1 µM	100
COc1cnc(Nc2cccc(S(N)(=O)=O)c2)nc1N1CCN(c2ccccc2)C(=O)C1	binding	competition with immobilised ligand	1 µM	91
FC(F)(F)Oc1cccc(-c2cnc3ccc(-c4ccncc4)nn23)c1	cell-free assay	competition with immobilised ligand	5 µM	100
O=C1CCc2cc(Nc3cc(OC4CCOCC4)c([N+](=O)[O-])cc3Cl)ccc2N1	cell-free assay	competition with immobilised ligand	1 µM	100
COc1ccnn2ncc(-c3ccnc(N(C)C)n3)c12	binding	–	1 µM	98
O=C(NCCCN1CCOCC1)c1ccc(Nc2nccc(-c3cc4ccccc4s3)n2)cc1	binding	competition with immobilised ligand	1 µM	100
C=CC(=O)N1CCC(C(=O)NCC(=O)N2CCN(c3nc(-c4cnc(N)nc4C(F)F)nc(N4CCOCC4)n3)CC2)CC1	binding	competition with immobilised ligand	1 µM	100
CN([C@@H]1CCc2c(CC(=O)O)c3cc(S(C)(=O)=O)ccc3n2C1)S(=O)(=O)c1ccc(F)cc1	cell-free assay	competition with immobilised ligand	1 µM	100
C[C@H]1CCN(c2nccc(-c3cnn4ncccc34)n2)C1	binding	–	1 µM	91
CC(=O)C1=C(C)N(c2cccc(C(F)(F)F)c2)C(=O)N[C@@H]1c1ccc(C#N)nc1	cell-free assay	competition with immobilised ligand	1 µM	92.6
O=C(Nc1c[nH]nc1C(=O)NC1CCNCC1)c1cc(F)cc(F)c1	binding	competition with immobilised ligand	1 µM	74
